Compounds with a hit are over-represented: about 1.4% of the library has one in this group of screens.
NR2E3 ag-1: NR2E3 agonists in two-hybrid cells, primary screen, cell-based, luminescence, CHO-S, Gal4-NCOR/VP16-NR2E3. inhibition of corepressor binding, % at 3.98 µM. hit rate 0.35% among 360,000. luciferase;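 active means inhibition above the mean of all tested compounds plus 3 SD, cut at about 70% in these data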;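 further: 0% = DMSO with NR2E3 transfected cells and 100% = cells lacking NR2E3 construct; higher means lower luciferase signal from less NR2E3 corepressor binding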
Target sequence (Q9Y5X4 whole entry, looked up, the tested form may be a part): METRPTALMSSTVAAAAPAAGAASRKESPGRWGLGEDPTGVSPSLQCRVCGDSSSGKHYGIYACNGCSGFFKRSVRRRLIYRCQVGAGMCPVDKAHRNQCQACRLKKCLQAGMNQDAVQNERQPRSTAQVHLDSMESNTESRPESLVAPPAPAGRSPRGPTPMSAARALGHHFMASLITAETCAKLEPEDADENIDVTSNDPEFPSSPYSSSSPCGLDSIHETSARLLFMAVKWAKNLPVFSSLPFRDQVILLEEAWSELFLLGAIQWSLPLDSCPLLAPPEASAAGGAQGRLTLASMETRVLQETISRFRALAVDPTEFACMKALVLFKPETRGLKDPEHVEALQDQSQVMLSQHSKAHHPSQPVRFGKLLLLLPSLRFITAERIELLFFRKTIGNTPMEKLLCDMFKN
PG9 binder: binders of HIV-1 gp120 antibody PG9, primary screen, biochemical, TR-FRET; TR-FRET gp120-PG9 antibody binding; inhibition, % at 6.7 µM; hit rate 0.43% among 360,000; AID 624416, 2012; HIV-1 gp120 / PG9 antibody interaction; in the data active means inhibition above about 8.5%
Rev-erbA mod: modulators of Rev-erb alpha DNA binding, primary screen, biochemical, FITC-DNA, fluorescence polarization, uHTS; Nuclear receptor subfamily 1 group D member 1 (Homo sapiens), P20393; activity, % at 10 µM; Rev-erbα–FITC-DNA binding, 90 min; hit rate 0.79% among 370,000;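 active means activity above about 14%, limit read from the data; passing the limit was not always enough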;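 further: 0% = DMSO wells with 35 nM protein and 100% = DMSO wells with 750 nM protein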
NR2E3 ag-2: inhibitors of NR2E3-RetCOR corepressor binding, primary screen, NR2E3 agonist project, biochemical, TR-FRET, GST-NR2E3, biotin-RetCOR | Photoreceptor-specific nuclear receptor (Homo sapiens), Q9Y5X4 | 1536-well | inhibition of corepressor binding, % at 4.78 µM | hit rate 0.12% among 320,000;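 active means percent inhibition above the cutoff of mean plus 3 SD of all tested compounds, set per screening campaign, cut at about 20% in these data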;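 further: 0% = DMSO wells and 100% = biotin wells as full block of FRET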
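Material: NR2E3–RetCOR corepressor complex / Incubation: Compound–protein incubation for 5 h at 4 °C / Dosing: compound at 4.8 µM, single dose / Detection: time-resolved FRET / Benchmarks: high control biotin, low control 0.6% DMSO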
Rev-erbA confirm: modulators of Rev-erb alpha DNA binding, confirmation, biochemical, FITC-DNA, fluorescence polarization, single point; shares compounds with Rev-erbA mod; 90 min; activation, % at 25 µM; hit rate 61% among 3,000; AID 1259319, 2017;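 active means activation at or above a set limit, or at least 3 SD above the negative control mean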;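 further: 0% = 35 nM protein with DMSO and 100% = 750 nM protein high control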
RORg DNA counter: modulation of RORgamma DNA binding, dose response, counter-screen for Rev-erb alpha modulator project, biochemical, fluorescence polarization, FITC-DNA; shares compounds with Rev-erbA mod; purified RORgamma protein-FITC-DNA binding; IC50, µM; hit rate 8% among 910;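 active means Compounds whose fitted half-maximal concentration for disrupting protein-DNA binding is below 10 micromolar; the record names Rev-erb in its text, so the target is in doubt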
The depositor's hits bear a star; i = inactive; . = no result given.

SMILES | NR2E3 ag-1 | PG9 binder | Rev-erbA mod | NR2E3 ag-2 | Rev-erbA confirm | others
Cc1cc2nc3c(=O)[nH]c(=O)nc-3n(C[C@@H](O)[C@@H](O)[C@@H](O)COP(=O)(O)O)c2cc1C | . | . | 5 | . | .
O=C(CSc1nnc(-c2cccs2)n1-c1cccc(Cl)c1)c1cccc2c1OCCO2 | -12 | 0 | 79* | -2 | 85* | RORg DNA counter=>40
CCOC(=O)c1sc(=NC(=O)CCSc2ccccc2)n(C)c1C | -34 | -1 | 27* | 4 | 13
COCCN(C(=O)c1ccc(-c2ccc(Cl)cc2)o1)c1c(N)n(CC(C)C)c(=O)[nH]c1=O | -50 | 0 | -5 | 2 | .
Cc1cc(N2CCN(c3ncccn3)CC2)nc2c(C)cccc12 | -9 | -2 | 35* | 0 | 6
CC(=O)c1ccc(NC(=O)COC(=O)c2ccccc2Sc2ccccc2C#N)cc1 | -32 | -2 | 55* | 2 | 31* | RORg DNA counter=>40
CCOC(=O)c1ccccc1NC(=O)c1n[nH]c(=O)c2ccccc12 | 0 | 0 | 53* | 4 | 25*
CC(=O)N1CC(C)Sc2ccc(S(=O)(=O)NC3CCCCC3)cc21 (stereo unspecified) | 41 | -2 | 3 | -1 | .
CC(C)=CCC/C(C)=C/CNCC(=O)N1c2ccccc2[C@]2(C)C[C@@H]3C(=O)N(C/C=C(\C)CCC=C(C)C)CC(=O)N3[C@H]12 | . | . | 3 | . | .
COc1ccc(CNC(=O)c2sc(=O)n(Cc3ccc(C)cc3)c2C)cc1OC | 23 | -1 | -8 | . | .
Cc1ccc(-c2nn3c(C)nnc3s2)cc1NCc1c(F)cccc1Cl | -19 | -1 | 23* | 1 | 2
CC(C)CCn1c(SCC(=O)NC2CC2)nc2cc(Cl)ccc2c1=O | 28 | 0 | 20* | 0 | 11
CCOc1ccc(N=Nc2c(=O)[nH]n3c(=O)cc(C)[nH]c23)cc1 | -62 | -15 | 25* | -14 | 41* | RORg DNA counter=>40
COc1ccc(-c2cc(-c3ccccc3)nc(SCC(=O)Nc3nccs3)c2C#N)cc1 | 10 | 2 | 78* | -3 | 61* | RORg DNA counter=>40
Cc1cc(/C=C2\SC(=S)N(Cc3ccco3)C2=O)c(C)n1-c1cccnc1 | -32 | -3 | 5 | . | .
O=C(O)C[C@H](O)C(=O)O | . | . | -5 | . | .
N#Cc1c(N2CCOCC2)nsc1-c1ccc(C(F)(F)F)cc1 | -28 | 5 | 22* | 2 | 16
O=C(CCCN1CCC(O)(c2cccc(C(F)(F)F)c2)CC1)c1ccc(F)cc1 | 7 | -1 | 5 | 2 | .
O=C(Nc1ccc2nn(-c3ccccc3)nc2c1)c1ccc2c(c1)OCO2 | 2 | -19 | 23* | -13 | 28*
Cc1ccc(C(=O)n2ccc3ccc(-c4ccc5ccn(Cc6ccc(C#N)cc6)c5c4)cc32)cc1 | . | . | 40* | . | 14*
COC(=O)[C@]12C[C@H](CC(=O)NCCC(C)C)C(=O)N(Cc3ccco3)C1=C[C@H](COCc1ccccc1)O[C@@H]2C | . | . | -6 | . | .
OC[C@H]1CC[C@@H]2O[C@H](CCc3ccc(-c4ccc(F)cc4)cc3)[C@H](n3cc(C4CC4)nn3)C[C@@H]2O1 | . | . | 1 | . | .
N#Cc1ccc(/C=C2\CC3(OC(=O)C4CCCC4)CCCN2C3)cc1 (stereo unspecified) | . | . | -2 | . | .
COc1ccc(C(=O)OCCCN(C)C2CN(Cc3cn(Cc4ccccc4F)nn3)S(=O)(=O)C2)cc1OC (stereo unspecified) | . | . | 1 | . | .
CCn1c(COc2ccc(C)cc2)nnc1SCC(=O)Nc1ccc(C(=O)OC)cc1 | . | . | -5 | . | .
Cc1oc2c(C)c3oc(=O)c4c(c3cc2c1C)CCC4 | -41 | 1 | 46* | . | 9
Cc1ccc(Cc2c(-c3ccc(Br)cc3)nc3ccc(Br)cn23)cc1 | -26 | 4 | 24* | . | 22*
COCc1cccc(-c2cc(C(=O)OC)c3n(c2=O)CCC3)c1 | . | . | -4 | . | .
O=C(CSc1nnc(-c2ccncc2)n1-c1ccc(Cl)cc1)c1ccc(Cl)c(Cl)c1 | . | . | 31* | . | 31* | RORg DNA counter=>40
COc1ccccc1NC(=O)c1sc2nc(Cc3ccccc3)cc(C(F)(F)F)c2c1N | -9 | . | 45* | 2 | 63* | RORg DNA counter=>40

Compound activity deposited in PubChem by several laboratories.
